Source: ChEMBL document CHEMBL1795294, “Modulation of the activity of histone acetyltransferases by long chain alkylidenemalonates (LoCAMs)” (Bioorg Med Chem, 2011)
Activity calls are given as the source filed them. The rule behind the calls is not given here.

How the values were obtained:
MCF7 = assay: Inhibition of histone acetyltransferase in human MCF7 cells assessed as increase of alpha-tubulin acetylation level at 15 and 30 uM after 15 mins by Western blotting
U-937 [1] = assay: Induction of granulocytic differentiation in human U937 after […] using propidium iodide staining by FACS analysis; format: functional, cell-based
Albumin = Albumin (Bos taurus, UniProt P02769); assay: Binding affinity to bovine serum albumin by surface plasmon resonance assay; settings: cattle
[2] = target: CREB-binding protein (Homo sapiens) (UniProt Q92793); assay: Inhibition of human recombinant KAT3A expressed in Escherichia coli BL21 using histone H4 peptide as substrate at 50 uM after 2 hrs relative to control
Summary of the method: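 Recombinant CBP fragment (aa 1098–1877) from E. coli BL21, affinity purified. Spotted on P81 paper in triplicate, washed with TCA/acetone, scintillation DPM compared with negative control, expressed as %.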

U-937 [3] = assay: Inhibition of histone acetyltransferase in human U937 cells assessed as inhibition of acetylation of histone H4 at K16 at 50 uM after 24 hrs by Western blotting; format: cell-based
Summary of the method: (§1)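 U937 cells treated 24 h at 50 µM. Acid-extracted histones (Triton buffer lysis, then 0.2 M HCl overnight at 4 °C) immunoblotted with site-specific antibodies (H3K9/K14/K18/K56ac, H4K5/K8/K16ac, pan-acetyl H4; 1:1000). Loading checked by Ponceau Red staining, or by histone H1 for pan-acetyl H4.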

U-937 [4] = assay: Cell cycle arrest in human U937 cells assessed as accumulation at S phase at 50 uM after 30 hrs using propidium iodide staining by flow cytometry; format: functional, cell-based
Summary of the method: (§2)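 U937 cells kept at 200,000 cells/mL, 37 °C, 5% CO2, treated 30 h at 50 or 25 µM. Phase distribution by flow cytometry. Three independent experiments, mean ± SD.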

U-937 [5] = assay: Inhibition of histone acetyltransferase in human U937 cells assessed as inhibition of acetylation of histone H4 at K5 at 50 uM after 24 hrs by Western blotting; format: cell-based
Summary of the method: as §1

U-937 [6] = assay: Inhibition of histone acetyltransferase in human U937 cells assessed as inhibition of acetylation of histone H3 at K18 at 50 uM after 24 hrs by Western blotting; format: cell-based
Summary of the method: as §1

U-937 [7] = assay: Inhibition of histone acetyltransferase in human U937 cells assessed as inhibition of acetylation of histone H3 at K14 at 50 uM after 24 hrs by Western blotting; format: cell-based
Summary of the method: as §1

U-937 [8] = assay: Inhibition of histone acetyltransferase in human U937 cells assessed as inhibition of acetylation of histone H3 at K56 at 50 uM after 24 hrs by Western blotting; format: cell-based
Summary of the method: as §1

U-937 [9] = assay: Induction of apoptosis in human U937 cells at 50 uM after 30 hrs using annexin V/propidium iodide double-staining by FACS analysis; format: functional
Summary of the method: (§3)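 U937 cells at 200,000 cells/mL, 37 °C, 5% CO2, exposed 30 h at 50 or 25 µM. Dose–response runs used 5–200 µM, with IC50 taken as the concentration giving 50% apoptosis. Annexin V/propidium iodide double staining, apoptotic subpopulations counted by FACS. Three independent experiments, mean ± SD.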

[10] = target: Histone acetyltransferase p300 (Homo sapiens) (UniProt Q09472); assay: Binding affinity to immobilized His6-tagged human full-length KAT3B expressed in Sf9 cells by surface plasmon resonance assay
[11] = target: Histone acetyltransferase p300 (Homo sapiens) (UniProt Q09472); assay: Binding affinity to His6-tagged immobilized human KAT3B catalytic domain expressed in Sf9 cells by surface plasmon resonance assay
[12] = target: Histone acetyltransferase KAT2B (Homo sapiens) (UniProt Q92831); assay: Inhibition of human recombinant KAT2B using histone H4 peptide as substrate at 50 uM after 2 hrs
Summary of the method: (§4)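 Human PCAF (200 ng) in KAT buffer with 10 µg histone H4 peptide (aa 2–24), 20 µM acetyl-CoA with 0.5 µCi/mL [3H]-acetyl-CoA, and compound at 50 µM final, 2 h at 37 °C. Spotted on P81 paper in triplicate, washed with TCA then acetone, scintillation counted. Activity given as % of untreated control (100%).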

U-937 [13] = assay: Inhibition of histone acetyltransferase in human U937 cells assessed as increase of histone H3 acetylation level at 50 uM after 15 mins by Western blotting; format: cell-based
Summary of the method: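 U937 cells treated at 50 µM. Histones prepared by Triton extraction buffer lysis, then overnight 0.2 M HCl extraction at 4 °C, Bradford quantitation. Immunoblot with pan-acetyl-H3 antibody (1:1000), Ponceau Red staining as loading check.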

U-937 [14] = assay: Inhibition of histone acetyltransferase in human U937 cells assessed as inhibition of acetylation of histone H4 at K8 at 50 uM after 24 hrs by Western blotting; format: cell-based
Summary of the method: as §1

U-937 [15] = assay: Inhibition of histone acetyltransferase in human U937 cells assessed as inhibition of acetylation of histone H3 at K9 at 50 uM after 24 hrs by Western blotting; format: cell-based
Summary of the method: as §1

U-937 [16] = assay: Cell cycle arrest in human U937 cells assessed as accumulation at S phase at 25 uM after 30 hrs using propidium iodide staining by flow cytometry; format: functional, cell-based
Summary of the method: as §2

[17] = target: Histone deacetylase (Homo sapiens) (UniProt Q13547+O15379+Q9UBN7+Q92769+Q9UQL6+Q8WUI4+Q9BY41+Q96DB2+P56524+Q9UKV0+Q969S8); assay: Inhibition of HDAC in human U937 cells at 50 uM after 15 mins by Western blotting; format: cell-based; settings: U-937
U-937 [18] = assay: Induction of apoptosis in human U937 cells at 25 uM after 30 hrs using annexin V/propidium iodide double-staining by FACS analysis; format: functional, cell-based
Summary of the method: as §3

[19] = target: Histone acetyltransferase KAT2B (Homo sapiens) (UniProt Q92831); assay: Increase of human recombinant KAT2B acetylation activity using histone H4 peptide as substrate at 50 uM after 2 hrs
Summary of the method: as §4

U-937 [20] = assay: Induction of apoptosis in human U937 cells after 30 hrs using annexin V/propidium iodide double-staining by FACS analysis; format: functional, cell-based; settings: U-937, 30 h
Summary of the method: as §3

U-937 [21] = assay: Inhibition of histone acetyltransferase in human U937 cells assessed as increase of pan-acetylated histone H4 level at 50 uM after 24 hrs by Western blotting; format: cell-based
Summary of the method: as §1

U-937 [22] = assay: Inhibition of histone acetyltransferase in human U937 cells assessed as increase of acetylation of histone H3 at K18 at 50 uM after 24 hrs by Western blotting; format: cell-based
Summary of the method: as §1

U-937 [23] = assay: Inhibition of histone acetyltransferase in human U937 cells assessed as increase of acetylation of histone H3 at K9 at 50 uM after 24 hrs by Western blotting; format: cell-based
Summary of the method: as §1

Chain of Albumin (P02769 whole entry): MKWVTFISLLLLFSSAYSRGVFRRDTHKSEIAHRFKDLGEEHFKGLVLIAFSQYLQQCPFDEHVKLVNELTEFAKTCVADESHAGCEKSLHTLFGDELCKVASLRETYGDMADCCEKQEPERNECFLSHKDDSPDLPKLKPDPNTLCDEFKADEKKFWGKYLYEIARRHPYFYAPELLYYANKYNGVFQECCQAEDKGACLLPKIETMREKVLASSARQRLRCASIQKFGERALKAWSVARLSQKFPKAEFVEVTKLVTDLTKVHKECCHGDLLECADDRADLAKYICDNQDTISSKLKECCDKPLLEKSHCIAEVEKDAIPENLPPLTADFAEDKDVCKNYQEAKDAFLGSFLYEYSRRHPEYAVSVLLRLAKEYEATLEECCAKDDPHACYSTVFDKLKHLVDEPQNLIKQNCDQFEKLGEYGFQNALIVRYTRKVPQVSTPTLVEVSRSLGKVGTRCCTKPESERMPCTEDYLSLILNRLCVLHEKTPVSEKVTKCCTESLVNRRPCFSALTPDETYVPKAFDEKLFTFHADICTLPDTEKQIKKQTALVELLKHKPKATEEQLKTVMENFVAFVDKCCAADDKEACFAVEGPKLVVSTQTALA
Chain of Histone acetyltransferase KAT2B (Homo sapiens) (Q92831 whole entry, looked up, the tested form may be a part): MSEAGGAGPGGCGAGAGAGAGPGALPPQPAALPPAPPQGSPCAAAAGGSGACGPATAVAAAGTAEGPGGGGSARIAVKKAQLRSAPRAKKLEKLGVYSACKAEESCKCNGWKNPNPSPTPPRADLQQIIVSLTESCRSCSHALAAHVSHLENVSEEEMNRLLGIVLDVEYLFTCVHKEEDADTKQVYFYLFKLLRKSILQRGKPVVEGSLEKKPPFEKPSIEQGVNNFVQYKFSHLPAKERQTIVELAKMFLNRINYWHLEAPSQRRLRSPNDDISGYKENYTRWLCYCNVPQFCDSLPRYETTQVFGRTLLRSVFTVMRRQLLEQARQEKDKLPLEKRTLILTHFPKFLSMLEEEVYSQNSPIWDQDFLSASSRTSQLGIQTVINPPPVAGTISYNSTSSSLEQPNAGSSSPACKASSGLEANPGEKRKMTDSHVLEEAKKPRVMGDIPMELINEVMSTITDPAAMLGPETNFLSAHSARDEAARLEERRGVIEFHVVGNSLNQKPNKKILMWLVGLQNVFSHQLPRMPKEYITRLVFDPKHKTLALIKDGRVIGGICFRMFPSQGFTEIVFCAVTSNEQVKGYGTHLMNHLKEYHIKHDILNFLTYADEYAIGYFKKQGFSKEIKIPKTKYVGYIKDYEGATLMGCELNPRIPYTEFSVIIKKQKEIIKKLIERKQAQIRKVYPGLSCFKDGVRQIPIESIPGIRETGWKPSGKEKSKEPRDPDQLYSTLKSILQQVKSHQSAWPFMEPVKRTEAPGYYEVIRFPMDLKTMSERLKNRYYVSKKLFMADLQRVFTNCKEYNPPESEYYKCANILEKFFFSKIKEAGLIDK
Chain of CREB-binding protein (Homo sapiens) (Q92793 2-2442 limits assumed): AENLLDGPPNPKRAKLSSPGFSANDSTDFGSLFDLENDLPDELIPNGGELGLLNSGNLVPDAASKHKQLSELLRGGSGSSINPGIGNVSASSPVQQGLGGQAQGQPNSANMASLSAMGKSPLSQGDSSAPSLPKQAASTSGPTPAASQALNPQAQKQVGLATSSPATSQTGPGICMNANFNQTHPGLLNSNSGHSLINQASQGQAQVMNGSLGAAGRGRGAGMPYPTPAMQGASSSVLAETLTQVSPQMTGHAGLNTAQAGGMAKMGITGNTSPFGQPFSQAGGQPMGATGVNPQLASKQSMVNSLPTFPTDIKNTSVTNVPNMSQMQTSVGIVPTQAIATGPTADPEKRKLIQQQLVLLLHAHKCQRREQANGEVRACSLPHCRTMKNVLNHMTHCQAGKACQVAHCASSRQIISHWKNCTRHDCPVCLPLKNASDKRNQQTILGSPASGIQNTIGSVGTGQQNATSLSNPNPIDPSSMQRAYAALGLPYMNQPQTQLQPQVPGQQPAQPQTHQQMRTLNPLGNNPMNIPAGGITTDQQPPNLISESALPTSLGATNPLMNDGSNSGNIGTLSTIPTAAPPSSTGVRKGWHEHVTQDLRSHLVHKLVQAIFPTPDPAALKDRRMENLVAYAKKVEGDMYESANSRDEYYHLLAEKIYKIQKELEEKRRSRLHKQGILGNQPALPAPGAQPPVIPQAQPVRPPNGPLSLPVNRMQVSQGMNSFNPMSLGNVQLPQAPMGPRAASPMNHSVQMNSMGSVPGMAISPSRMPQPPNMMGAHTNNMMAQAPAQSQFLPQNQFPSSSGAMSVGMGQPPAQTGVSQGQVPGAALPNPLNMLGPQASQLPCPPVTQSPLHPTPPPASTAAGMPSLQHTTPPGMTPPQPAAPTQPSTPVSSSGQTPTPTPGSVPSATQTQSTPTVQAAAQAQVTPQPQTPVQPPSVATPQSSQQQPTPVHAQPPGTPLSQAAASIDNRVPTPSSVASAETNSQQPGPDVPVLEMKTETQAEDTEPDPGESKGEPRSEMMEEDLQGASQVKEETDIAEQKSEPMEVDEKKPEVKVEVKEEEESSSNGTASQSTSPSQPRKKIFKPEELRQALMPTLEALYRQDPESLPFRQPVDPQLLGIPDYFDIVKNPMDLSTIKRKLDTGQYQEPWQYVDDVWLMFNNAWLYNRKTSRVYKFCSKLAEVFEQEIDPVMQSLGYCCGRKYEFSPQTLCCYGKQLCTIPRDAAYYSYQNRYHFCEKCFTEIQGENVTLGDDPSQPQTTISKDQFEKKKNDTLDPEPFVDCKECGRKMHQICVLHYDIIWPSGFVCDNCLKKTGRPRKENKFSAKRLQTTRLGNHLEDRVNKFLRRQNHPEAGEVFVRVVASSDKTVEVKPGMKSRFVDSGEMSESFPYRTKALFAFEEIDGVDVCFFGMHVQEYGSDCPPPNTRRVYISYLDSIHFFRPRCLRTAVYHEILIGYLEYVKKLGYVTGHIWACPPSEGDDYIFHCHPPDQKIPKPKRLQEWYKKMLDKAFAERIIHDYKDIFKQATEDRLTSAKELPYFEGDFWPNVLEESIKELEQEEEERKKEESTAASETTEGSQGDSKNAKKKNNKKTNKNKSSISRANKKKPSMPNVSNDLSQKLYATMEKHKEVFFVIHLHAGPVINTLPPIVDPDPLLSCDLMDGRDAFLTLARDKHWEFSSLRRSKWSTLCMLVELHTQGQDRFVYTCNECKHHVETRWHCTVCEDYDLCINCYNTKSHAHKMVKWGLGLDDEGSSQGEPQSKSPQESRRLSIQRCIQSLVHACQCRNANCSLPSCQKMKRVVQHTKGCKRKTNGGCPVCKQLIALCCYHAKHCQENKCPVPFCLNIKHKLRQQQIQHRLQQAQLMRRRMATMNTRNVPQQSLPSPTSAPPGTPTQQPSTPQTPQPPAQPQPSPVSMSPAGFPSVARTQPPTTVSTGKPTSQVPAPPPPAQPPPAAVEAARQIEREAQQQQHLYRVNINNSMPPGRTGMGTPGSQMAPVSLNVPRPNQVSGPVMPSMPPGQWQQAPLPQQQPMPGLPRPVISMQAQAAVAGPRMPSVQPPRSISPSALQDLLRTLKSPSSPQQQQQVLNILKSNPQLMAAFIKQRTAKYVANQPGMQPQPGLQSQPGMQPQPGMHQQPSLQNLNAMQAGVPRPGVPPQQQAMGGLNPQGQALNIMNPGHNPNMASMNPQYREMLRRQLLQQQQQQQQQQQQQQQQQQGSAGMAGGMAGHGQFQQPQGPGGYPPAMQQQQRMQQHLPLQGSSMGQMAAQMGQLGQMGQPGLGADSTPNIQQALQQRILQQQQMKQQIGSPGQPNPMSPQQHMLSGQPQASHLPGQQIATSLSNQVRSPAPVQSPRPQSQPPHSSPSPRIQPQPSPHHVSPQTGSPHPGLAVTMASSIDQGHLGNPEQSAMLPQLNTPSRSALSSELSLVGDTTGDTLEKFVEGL

| inhibition [2] | inhibition [12] | inhibition [17] | SMILES | inhibition (MCF7) | Activity (U-937 [1]) | inhibition (U-937 [13]) | Activity (U-937 [16]) | Activity (U-937 [18]) | also measured |
| --- | --- | --- | --- | --- | --- | --- | --- | --- | --- |
| Active |  | inactive | CCCCCCCCCCCCCCCCC(O)=C(C(=O)OCC)C(=O)OCC | inactive | inactive | inactive | inactive | inactive |  |
| Active |  | inactive | CCCCCCCCCCCCCCC(Cl)=C(C(=O)OCC)C(=O)OCC | inactive | inactive | inactive | inactive | inactive | Activity [19]: Active |
| Active |  | inactive | CCCCCCCCCCCCCC=C(C(=O)OCC)C(=O)OCC | inactive | inactive | Active |  |  | Activity [19]: Active; Activity (Albumin): Not Active; inhibition (U-937 [3]): Active; Activity (U-937 [4]): Active; inhibition (U-937 [5]): Active; inhibition (U-937 [6]): Active; IC50 (U-937 [20]): 42.9 µM; inhibition (U-937 [7]): Active; inhibition (U-937 [8]): Active; Activity (U-937 [9]): 51.8%; Activity [10]: Dose-dependent effect; Activity [11]: Dose-dependent effect; inhibition (U-937 [14]): inactive; inhibition (U-937 [15]): Active |
| 52% |  | inactive | CCCCCCCCCCCCCCC(O)=C(C(=O)OCC)C(=O)OCC | inactive | inactive | inactive | inactive | inactive | Activity [19]: Active |
| Active |  | inactive | CCCCCCCCCCCCCCC(C)=C(C(=O)OCC)C(=O)OCC | inactive | inactive | inactive | inactive | inactive |  |
| Active |  | inactive | CCCCCCCCCCCCCC(C)=C(C(=O)OCC)C(=O)OCC | inactive | inactive | inactive | inactive | inactive |  |

The next lines start with the compound.

| SMILES | inhibition [2] | inhibition [12] | inhibition [17] | inhibition (MCF7) | Activity (U-937 [1]) | inhibition (U-937 [13]) | Activity (U-937 [16]) | Activity (U-937 [18]) | also measured |
| --- | --- | --- | --- | --- | --- | --- | --- | --- | --- |
| CCCCCCCCCCCCCCC=C(C(C)=O)C(C)=O | 79% | Active |  | inactive | inactive | Active |  |  | Activity (Albumin): Not Active; inhibition (U-937 [3]): inactive; Activity (U-937 [4]): Active; inhibition (U-937 [5]): inactive; inhibition (U-937 [6]): inactive; inhibition (U-937 [7]): Active; inhibition (U-937 [8]): inactive; Activity (U-937 [9]): Active; Activity [10]: Dose-dependent effect; Activity [11]: inactive; inhibition (U-937 [14]): inactive; inhibition (U-937 [15]): Active |
| C=CC/C=C\C/C=C\CCCCCCCc1cccc(O)c1C(=O)O | 62% |  |  |  |  |  |  |  |  |
| CCCCCCCCCCCCCCC(N)=C(C(=O)OCC)C(=O)OCC |  |  |  |  | inactive |  | inactive | inactive |  |
| CCCCCCCCCCCCCCCC1C(=O)OC(C)(C)OC1=O | Active | Active | inactive | inactive | inactive | inactive | inactive | inactive |  |
| CCCCCCCCCCCCCCC=C1C(=O)OC(C)(C)OC1=O | Active | Active | inactive | inactive | inactive | inactive | inactive | inactive |  |
| CCCCCCCCCCCCCC(C(=O)OCC)C(=O)OCC | Active | Active | inactive | inactive | inactive | inactive | inactive | inactive |  |
| CCCCCCCCCCCCCCC(C(=O)OCC)C(=O)OCC | Active |  | inactive | inactive | inactive | inactive | inactive | inactive |  |
| CCCCCCCCCCC=C(C(=O)OCC)C(=O)OCC | Active | Active |  | inactive | inactive | Active |  |  | Activity (Albumin): Not Active; inhibition (U-937 [3]): Active; Activity (U-937 [4]): Active; inhibition (U-937 [5]): Active; inhibition (U-937 [6]): Active; IC50 (U-937 [20]): 156 µM; inhibition (U-937 [7]): Active; inhibition (U-937 [8]): Active; Activity (U-937 [9]): 25.4%; Activity [10]: Dose-dependent effect; Activity [11]: inactive; inhibition (U-937 [14]): inactive; inhibition (U-937 [15]): Active |
| CCCCCCCCCCCC=C(C(=O)OCC)C(=O)OCC | Active | Active |  | inactive | inactive | Active |  |  | Activity (Albumin): Not Active; inhibition (U-937 [3]): Active; Activity (U-937 [4]): Active; inhibition (U-937 [21]): Active; inhibition (U-937 [5]): Active; IC50 (U-937 [20]): 84.2 µM; inhibition (U-937 [7]): Active; inhibition (U-937 [8]): Active; Activity (U-937 [9]): 60.2%; Activity [10]: Dose-dependent effect; inhibition (U-937 [22]): Active; Activity [11]: inactive; inhibition (U-937 [23]): Active; inhibition (U-937 [14]): inactive |
| CCCCCCCCCCCCC=C(C(=O)OCC)C(=O)OCC | inactive | Active |  |  | inactive |  | inactive | inactive | inhibition (U-937 [3]): inactive; inhibition (U-937 [5]): inactive; inhibition (U-937 [6]): Active; inhibition (U-937 [7]): inactive; inhibition (U-937 [8]): inactive; inhibition (U-937 [14]): inactive; inhibition (U-937 [15]): Active |
| CCCCCCCCCCCCCCCC(C(=O)OCC)C(=O)OCC | Active |  | inactive | inactive | inactive | inactive | inactive | inactive |  |
